# Compounds with a hit are over-represented: about 1.9% of the library has one in this group of screens.
# HIF activator: HIF pathway transcriptional activation | activation, % at 7.5 µM (by protocol) | U2OS HRE-luciferase reporter, luminescence; normalized: DMSO 0%, desferrioxamine 100% | actives 0.32% (n = 300,000);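 active means mean activation of at least 10% of the iron chelator positive control signal, with at least half of replicates also reaching 10%; inconclusive means mean and replicate majority disagree about reaching 10%; inactive means mean and most replicates under 10%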
# PP5 inh: blocks human protein phosphatase 5 activity. P53041. purified PP5c, OMFP substrate fluorescence. actives 0.18% (n = 320,000). inhibition, % at 6.7 µM;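 active means inhibition above the campaign's mean inhibition across all tested compounds plus 3 SD, cut at about 9.5% in these data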;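 further: 0% = DMSO only and 100% = 100 µM cantharidin control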
# HCV NS3 hel inh: inhibitors of Hepatitis C virus NS3 helicase; NS3 helicase DNA unwinding, Cy5 molecular beacon fluorescence; inhibition, % at 10.9 µM; actives 0.56% (n = 290,000);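 active means inhibition above the mean of all tested compounds plus 3 SD, set per campaign, cut at about 35% in these data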;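 further: 0% = DMSO wells and 100% = thioflavine S control wells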
#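 Test system: hepatitis C virus NS3 helicase domain fragment enzyme. Also added: annealed dual-labelled DNA beacon duplex, ATP-started. Timing: 60 min unwinding reaction at 25 °C after ATP addition. Technique: Cy5 fluorescence. Measure: % inhibition of unwinding.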
# DNA FID counter-1: displaces DNA intercalator in HCV helicase counter-screen. DNA fluorescent intercalator displacement, fluorescence. inhibition, % at 7.9 µM. actives 0.17% (n = 290,000);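 further: 0% = vehicle and 100% = reference compound; higher means more ethidium bromide displaced from hairpin DNA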
# PP1 inh: PP1-alpha (human) inhibition in PP5 counter-screen | P62136 | purified PP1alpha, OMFP fluorescence | inhibition, % at 6.7 µM | actives 0.9% (n = 320,000);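 active means inhibition above the mean inhibition of all tested compounds plus 3 SD, computed separately for each screening campaign, cut at about 15% in these data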
# Target sequence (P62136 whole entry, looked up): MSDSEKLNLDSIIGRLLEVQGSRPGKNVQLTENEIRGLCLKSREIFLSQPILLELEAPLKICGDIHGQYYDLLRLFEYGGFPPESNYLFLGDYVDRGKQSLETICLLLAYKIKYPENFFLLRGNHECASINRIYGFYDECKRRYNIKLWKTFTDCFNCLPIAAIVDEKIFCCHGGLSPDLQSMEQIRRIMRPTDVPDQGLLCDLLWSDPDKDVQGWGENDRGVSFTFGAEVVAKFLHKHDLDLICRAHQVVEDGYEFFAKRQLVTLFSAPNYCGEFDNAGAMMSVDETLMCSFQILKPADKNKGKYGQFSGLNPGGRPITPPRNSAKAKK
# NS3 hel confirm: HCV NS3 helicase inhibition, confirmation assay; shares compounds with HCV NS3 hel inh; NS3 helicase DNA unwinding, Cy5 molecular beacon fluorescence; inhibition, % at 10.9 µM; actives 31% (n = 1,600); AID 1943;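 active means inhibition above the mean of all tested compounds plus 3 SD, cutoff set per campaign, cut at about 36% in these data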
# DNA FID counter-2: displaces DNA intercalator in HCV helicase counter-screen | shares compounds with HCV NS3 hel inh | DNA fluorescent intercalator displacement, fluorescence | inhibition, % at 7.9 µM | actives 4% (n = 1,600);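 further: 0% = vehicle and 100% = reference compound; higher means more displacement of ethidium bromide from the DNA hairpin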
# DNA FID DR: DNA intercalator displacement in dose response; shares compounds with HCV NS3 hel inh; fluorescent intercalator displacement from DNA, fluorescence; IC50, µM; 120 tested, under 10 active; AID 2172; call rule not given here
# PP1 inh confirm: human PP1 phosphatase inhibition, confirmation; shares compounds with PP1 inh; purified PP1alpha, OMFP substrate fluorescence; inhibition, % at 6.7 µM; actives 52% (n = 1,900);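 active means mean PP1 inhibition above a set limit taken from the earlier primary screen, cut at about 15% in these data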
# PP5 inh counter: PP5 phosphatase inhibition, counter-screen for PP1 inhibitors. purified PP5c, OMFP fluorescence. inhibition, % at 6.7 µM. shares compounds with PP1 inh. actives 4% (n = 1,900);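 active means mean PP5 inhibition over triplicate wells above about 9.5% taken from the earlier PP1 screen, limit read from the data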
# The depositor's hits bear a star; i = inactive; u = inconclusive; x = not tested or not shown. Unless noted, no stated cut-off is given here; in the data, active means inhibition above about 37%; inactive means the rest.
SMILES,HIF activator,PP5 inh,HCV NS3 hel inh,DNA FID counter-1,PP1 inh,NS3 hel confirm,DNA FID counter-2,PP1 inh confirm,PP5 inh counter,others
CC(C)(C)SCCNS(=O)(=O)c1ccc(C#N)cc1,0,-1,3,-2,0,x,x,x,x,
Cc1ccccc1CN1CCN(CC(=O)NCc2ccccc2)CC1,0,-2,4,-2,-2,x,x,x,x,
Cc1cc(N2C(=O)C(O)=C(C(=O)c3ccc(C)o3)C2c2cccc(Oc3ccccc3)c2)no1 (stereo not given),0,4,63*,-41,29*,173*,-22,29*,0,DNA FID DR=>79
O=C(NC12CC3CC(CC(C3)C1)C2)c1cncc(O)c1,0,2,3,-4,-1,x,x,x,x,
CCc1cc(=O)oc2cc(C)c(CN3CCCC3)c(O)c12,0,0,39*,-18,22*,30,8,2,-2,
CCCOc1ccc(C2C(C(=O)c3ccc(C)o3)=C(O)C(=O)N2Cc2ccco2)cc1 (stereo not given),-1,-2,71*,-52,27*,98*,-37,39*,-4,
Cc1cc(C)n(-c2c(C)[nH]c3ccccc23)n1,1,-3,-13,-8,-2,x,x,x,x,
O=C(O)C(c1ccccc1)N1C(=O)/C(=C\c2ccc(-c3ccccc3Cl)o2)SC1=S (stereo not given),-32,0,59*,23,27*,83*,57*,36*,3,
CC1(C)Cc2c(C#N)c(SCCO)nc(N3CCOCC3)c2CO1,0,-2,1,-17,-4,x,x,x,x,
Nc1c(S(=O)(=O)O)cc(NC(=O)c2ccccc2)c2c1C(=O)c1ccccc1C2=O,-1,7,81*,34,31*,66*,61*,18*,2,
Nc1c(C(=O)NC2CC2)sc2nc3c(c(-c4ccco4)c12)CC/C3=C/c1ccco1,x,1,69*,-3,54*,99*,3,21*,5,DNA FID DR=i
CN(C)/C=C1\C(=O)N(c2ccc([N+](=O)[O-])cc2)N=C1c1ccccc1,2,3,40*,-11,22*,53*,10,8,1,
CC(C)N1CCc2c(sc(NC(=O)c3nc4ccccc4s3)c2C(N)=O)C1,1,1,-1,8,3,x,x,x,x,
COC(c1ccc(Cl)cc1)(c1ccc(Cl)cc1)C(Oc1nccc(C)n1)C(=O)O (stereo not given),0,0,30,-30,3,x,x,x,x,
CCN(CCO)c1nc(SC)nc2c1sc1nc(-c3ccco3)c3c(c12)CCC3,0,2,36*,-23,19*,81*,27,28*,0,
CCCCCC[N+](C)(C)CCSSCC[N+](C)(C)CCCCCC,0,-1,-28,19,-6,x,x,x,x,
CC(C#N)Sc1ccc(S(=O)(=O)N(C)C2CCCCC2)cn1 (stereo not given),x,3,x,x,2,x,x,x,x,
COc1ccc(CNc2nnnn2C)c(OC)c1,-1,0,1,-4,-1,x,x,x,x,
CC(C)CNS(=O)(=O)c1ccc(S(=O)(=O)N2CCC3(CC2)OCCO3)cc1,-1,-2,3,-12,-1,x,x,x,x,
COc1ccc(C2=NN(C(=O)CCCC(=O)O)C(c3cn(-c4ccccc4)nc3-c3ccccc3)C2)cc1 (stereo not given),0,1,46*,-18,29*,43*,-16,18*,-5,
O=C(NC1CCCC1)c1ccc2nc(-c3ccco3)c(-c3ccco3)nc2c1,x,-2,37*,-17,19*,115*,15,3,2,DNA FID DR=>79
CCCCn1c(N)c(N(CCOC)C(=O)c2ccc(F)c(S(=O)(=O)N3CCOCC3)c2)c(=O)[nH]c1=O,-1,0,x,x,-2,x,x,x,x,
O=C1/C(=C/C=C/c2ccco2)SC(=S)N1NS(=O)(=O)c1ccccc1,x,-2,66*,1,21*,73*,17,13,-5,
COc1c(N2CCN(C(=S)NCc3ccccc3)C(C)C2)c(F)cc2c(=O)c(C(=O)O)cn(C3CC3)c12 (stereo not given),0,3,40*,-14,43*,42*,-21,33*,-4,DNA FID DR=>79
N#Cc1c(SCC(=O)Nc2ccc(C(F)(F)F)cc2)sc2c(O)cc(=O)[nH]c12,1,0,14,-2,4,x,x,x,x,
SMILES,HIF activator,PP5 inh,HCV NS3 hel inh,DNA FID counter-1,PP1 inh,NS3 hel confirm,DNA FID counter-2,PP1 inh confirm,PP5 inh counter,others
COc1ccc(Cn2nc(C)n(N(C)c3ncc(C(F)(F)F)cc3Cl)c2=O)cc1,-14,0,-6,-27,0,x,x,x,x,
COc1ccc2[nH]c3c(C)c4ccncc4c(C)c3c2c1,-2,7,42*,77*,35*,112*,90*,17*,-1,
CCOC(=O)c1ccc2c(c1)C1C=CCC1C(C(=O)O)N2 (stereo not given),x,1,39*,-11,30*,91*,-6,12,-2,
CCOC(=O)N1CCC(c2cc(=O)n3[nH]cc(C(=O)OC)c3n2)CC1,0,3,-6,-8,0,x,x,x,x,
Cc1c(Cl)cccc1NS(=O)(=O)c1ccc2c(c1)C1C=CCC1C(c1ccc(C(=O)O)cc1)N2 (stereo not given),x,1,39*,11,25*,55*,43*,18*,1,
COc1ccc2c(c1)cc(C(=O)N/N=C/c1c(O)c(C(=O)O)cc3ccccc13)n2C,-15,4,80*,-3,35*,104*,14,30*,1,
Clc1cccc(N/N=C/c2ccc(N3CCOCC3)s2)c1,1,2,15,-6,-1,x,x,x,x,
Cc1ccc(C)c(N2CCN(C(=O)c3ccc4nc(-c5ccco5)c(-c5ccco5)nc4c3)CC2)c1,0,1,37*,-37,19*,76*,-20,11,0,DNA FID DR=>79
O=C(Nc1nnc(-c2ccc3c(c2)CCCC3)o1)c1ccccc1Cl,0,3,49*,-12,25*,-9,-27,25*,2,
